Test results as given in ChEMBL document CHEMBL2331302, “Selection of heptapeptides that bind helix 69 of bacterial 23S ribosomal RNA” (Bioorg Med Chem, 2013).
Activity calls are given as the source filed them. The calls are words filed in the database; no cut-off is given here.

Tests used:
[1] = Binding affinity to Escherichia coli H69-pseudouridineUpseudouridine RNA at 4- charge state at pH 7 after 30 mins by ESI-MS analysis; conditions: read-out: Kd(app)
How it was run: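 ESI-MS on a tandem quadrupole instrument: 1–3 μM RNA with 0–120 μM amidated peptide in 150 mM ammonium acetate, pH 7.0, 25% 2-propanol. Summed peak areas of free RNA and 1:1 complex (with Na+/K+ adducts) at the 4− charge state were used to get the fraction bound. Apparent Kd came from a quadratic-equation non-linear fit. Three independent experiments were run.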

Escherichia coli [2] = test: Ratio of apparent Kd for wild type Escherichia coli H69-UUU RNA at 4- charge state at pH 5.2 to apparent Kd for wild type Escherichia coli H69-UUU RNA at 4- charge state at pH 7
How it was run: (§1)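 The ratio compares apparent Kd for the 4− charge-state 1:1 complex from ESI-MS titrations at pH 5.2 and pH 7.0. Conditions: 150 mM ammonium acetate, 25% 2-propanol, 1–3 μM RNA, 0–120 μM amidated peptide, quadratic fit.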

[3] = Binding affinity to human H69 RNA at pH 7 after 30 mins by ESI-MS analysis; conditions: read-out: Kd(app)
How it was run: (§2)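 ESI-MS titration of free amidated peptide (0–120 μM) with 1–3 μM RNA (50 μL) in 150 mM ammonium acetate, pH 7.0 or 5.2, 25% 2-propanol. Summed peak areas of complexes (1:1, 1:2, Na+/K+ adducts) over free plus complexed RNA give fraction bound, either per charge state (4−, 5−) or all states. Apparent Kd comes from a quadratic fit, three independent experiments.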

Escherichia coli [4] = test: Selectivity ratio of apparent Kd for Escherichia coli A-site 16s rRNA at pH 7 to apparent Kd for wild type Escherichia coli H69 RNA at pH 7
How it was run: (§3)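 The ratio compares apparent Kd for each RNA with that for modified wild-type H69, both for 1:1 complexes from ESI-MS at pH 7.0. Conditions: 150 mM ammonium acetate, 25% 2-propanol, 1–3 μM RNA, 0–120 μM amidated peptide, fraction bound fitted by a quadratic equation.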

[5] = Binding affinity to Escherichia coli H69-UUU RNA at 4- charge state at pH 5.2 after 30 mins by ESI-MS analysis; conditions: read-out: Kd(app); how it was run: as §2
Escherichia coli [6] = test: Selectivity ratio of apparent Kd for Escherichia coli helix 31 at pH 7 to apparent Kd for wild type Escherichia coli H69 RNA at pH 7; how it was run: as §3
[7] = Binding affinity to Escherichia coli H69-UUU RNA at 4- charge state at pH 7 after 30 mins by ESI-MS analysis; conditions: read-out: Kd(app); how it was run: as §2
[8] = Binding affinity to Escherichia coli H69-U2(pseudouridine) RNA at 4- charge state at pH 7 after 30 mins by ESI-MS analysis; conditions: read-out: Kd(app); how it was run: as §2
Escherichia coli [9] = test: Selectivity ratio of apparent Kd for Escherichia coli H69-2(pseudouridine)U RNA at 4- charge state at pH 7 to apparent Kd for wild type Escherichia coli H69 RNA at 4- charge state at pH 7; how it was run: as §3
Escherichia coli [10] = test: Selectivity ratio of apparent Kd for Escherichia coli H69-U2(pseudouridine) RNA at 4- charge state at pH 7 to apparent Kd for wild type Escherichia coli H69 RNA at 4- charge state at pH 7; how it was run: as §3
[11] = Binding affinity to Escherichia coli A-site 16s rRNA at pH 7 after 30 mins by ESI-MS analysis; conditions: read-out: Kd(app); how it was run: as §2
[12] = Binding affinity to wild type Escherichia coli H69 RNA at 4- charge state at pH 5.2 after 30 mins by ESI-MS analysis; conditions: read-out: Kd(app); how it was run: as §2
[13] = Selectivity ratio of apparent Kd for human H69 RNA at pH 7 to apparent Kd for wild type Escherichia coli H69 RNA at pH 7; how it was run: as §3
[14] = Binding affinity to Escherichia coli H69-2(pseudouridine)U RNA at 4- charge state at pH 7 after 30 mins by ESI-MS analysis; conditions: read-out: Kd(app); how it was run: as §2
[15] = Binding affinity to Escherichia coli helix 31 at pH 7 after 30 mins by ESI-MS analysis; conditions: read-out: Kd(app); how it was run: as §2
Escherichia coli [16] = test: Selectivity ratio of apparent Kd for Escherichia coli H69-UUU RNA at 4- charge state at pH 7 to apparent Kd for wild type Escherichia coli H69 RNA at 4- charge state at pH 7; how it was run: as §3
Escherichia coli [17] = test: Selectivity ratio of apparent Kd for Escherichia coli H69-pseudouridineUpseudouridine RNA at 4- charge state at pH 7 to apparent Kd for wild type Escherichia coli H69 RNA at 4- charge state at pH 7
Escherichia coli [18] = test: Ratio of apparent Kd for wild type Escherichia coli H69 RNA at 4- charge state at pH 5.2 to apparent Kd for wild type Escherichia coli H69 RNA at 4- charge state at pH 7; how it was run: as §1
Homo sapiens [19] = species on record: Homo sapiens; test: Binding affinity to human 5'-fluorescein-tagged TAR RNA after 24 hrs by fluorescein-based bead assay
How it was run: (§4)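 TentaGel beads carrying peptide with a free N-terminus were blocked 3 h in SuperBlock (PBS, 0.05% Tween-20) and water-washed. About 10–12 beads were incubated with 15 μL of 1 μM 5′-fluorescein-labelled RNA in 10 mM HEPES for 24 h at 4 °C with shaking, repeated 4× with fresh RNA. Beads were water-washed and imaged by fluorescence microscopy. Peptide-free beads gave background.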

Escherichia coli [20] = test: Binding affinity to wild type Escherichia coli 5'-fluorescein-tagged H69 RNA after 24 hrs by fluorescein-based bead assay relative to control; how it was run: as §4
Escherichia coli [21] = test: Binding affinity to wild type Escherichia coli Qdot-labeled H69 RNA after 16 hrs by fluorescein-based bead assay
How it was run: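 1 nM fluorescein-H69 was pre-incubated 1 h with 1 nM anti-fluorescein Qdot 655, then with beads for 16 h at 4 °C. Beads were washed, and red and green per-bead pixel intensities (1–255 scale) quantified against no-peptide beads.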

Escherichia coli [22] = test: Selectivity ratio of Kd for Escherichia coli H69-UUU RNA to Kd for wild type Escherichia coli H69 RNA
Homo sapiens [23] = species on record: Homo sapiens; test: Binding affinity to human 5'-fluorescein-tagged 18s RNA after 24 hrs by fluorescein-based bead assay; how it was run: as §4

Work on H-NQVANHQ-NH2 yielded a Kd [1] of 28 µM, a Ratio (Escherichia coli [2]) of 1.6 and a Kd [3] of 50 µM. It also gave a Selectivity ratio (Escherichia coli [4]) of 4, a Kd [5] of 31 µM and a Selectivity ratio (Escherichia coli [6]) of 3. It also gave a Kd [7] of 19 µM, a Kd [8] of 28 µM and a Selectivity ratio (Escherichia coli [9]) of 2.3. The Selectivity ratio (Escherichia coli [10]) was 2.3, the Kd [11] was 49 µM and the Kd [12] was 34 µM. For the same molecule, the Selectivity ratio [13] was 4, the Kd [14] was 28 µM and the Kd [15] was 33 µM. The Selectivity ratio (Escherichia coli [16]) was 1.6, the Selectivity ratio (Escherichia coli [17]) was 2.3 and the Ratio (Escherichia coli [18]) was 2.8.
In the case of H-STYTSVS-OH, the Activity (Homo sapiens [19]) is reported as “Active”, the Activity (Escherichia coli [20]) is reported as “Active” and the Activity (Escherichia coli [21]) is reported as “Active”.
NC[C@@H]1O[C@H](O[C@H]2[C@@H](O)[C@H](O[C@@H]3[C@@H](O)[C@H](N)C[C@H](N)[C@H]3O[C@H]3O[C@H](CO)[C@@H](O)[C@H](O)[C@H]3N)O[C@@H]2CO)[C@H](N)[C@@H](O)[C@@H]1O showed a Selectivity ratio (Escherichia coli [22]) of 2.
With H-NQVANHQ-OH the Activity (Homo sapiens [19]) was “inactive”, the Activity (Escherichia coli [20]) was “Active” and the Activity (Homo sapiens [23]) was “inactive”. The Activity (Escherichia coli [21]) was “Active”.
